Measurements: PMC7918756 (The Journal of Experimental Medicine, 2021)
Values belong to the compound of their own block, whether it stands above or below them.

Assays:
[1] = system: HASMCs (human primary bronchial smooth muscle cells); test: impedance-based HASMC contraction assay; format: cell-based
rats [2] = test: OVA challenge model of asthma in rats; format: in vivo, rat; details: oral
Summary of the method: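 Sensitised Brown Norway rats were challenged from day 28 with aerosolised 2% OVA in PBS, 30 min daily for 4 consecutive days. Vehicle or test compound was gavaged 3 h before each challenge; dexamethasone 5 mg/kg orally was the positive control. BALF was collected 24 h after the final treatment, eight rats per group.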

human TRPV1 = human TRPV1 (Homo sapiens, UniProt Q8NER1); test: Ca2+ responses evoked by 30 nM capsaicin; format: cell-based
human TRPC6 = target: T1, human TRPC6 (Homo sapiens, UniProt Q9Y210); test: membrane potential assay using 75 μM carbochol; format: cell-based
T1 sequence (Q9Y210 1-931): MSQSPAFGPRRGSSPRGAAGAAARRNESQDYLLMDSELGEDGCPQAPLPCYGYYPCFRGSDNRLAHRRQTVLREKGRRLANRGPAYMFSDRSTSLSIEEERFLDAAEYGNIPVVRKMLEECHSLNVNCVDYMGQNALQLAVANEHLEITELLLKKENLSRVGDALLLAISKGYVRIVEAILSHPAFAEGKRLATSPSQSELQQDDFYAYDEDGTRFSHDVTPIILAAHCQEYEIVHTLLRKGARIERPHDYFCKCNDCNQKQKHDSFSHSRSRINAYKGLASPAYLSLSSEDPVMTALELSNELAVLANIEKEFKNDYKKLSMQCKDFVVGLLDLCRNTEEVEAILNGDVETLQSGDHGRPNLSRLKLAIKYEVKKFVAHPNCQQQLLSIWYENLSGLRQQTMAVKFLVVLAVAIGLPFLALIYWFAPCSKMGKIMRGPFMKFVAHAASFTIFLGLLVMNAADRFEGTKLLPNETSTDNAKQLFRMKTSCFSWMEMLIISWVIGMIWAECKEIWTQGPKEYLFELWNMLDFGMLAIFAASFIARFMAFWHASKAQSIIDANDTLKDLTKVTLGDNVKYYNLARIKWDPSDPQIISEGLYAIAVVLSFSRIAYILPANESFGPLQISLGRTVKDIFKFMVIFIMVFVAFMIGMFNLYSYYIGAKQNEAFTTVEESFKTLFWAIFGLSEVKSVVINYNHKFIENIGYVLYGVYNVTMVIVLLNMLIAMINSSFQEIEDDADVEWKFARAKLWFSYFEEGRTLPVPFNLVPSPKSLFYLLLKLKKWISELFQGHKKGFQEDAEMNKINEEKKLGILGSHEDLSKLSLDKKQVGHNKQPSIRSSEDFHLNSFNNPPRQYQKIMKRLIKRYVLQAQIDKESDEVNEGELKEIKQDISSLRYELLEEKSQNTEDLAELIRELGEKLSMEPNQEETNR

guinea pig TRPA1 = guinea pig TRPA1 (Cavia porcellus, UniProt H0VJD1); test: CHO cell line FLIPR Ca2+ assay, CA-evoked; format: cell-based
rats [3] = test: AITC-induced nocifensive behavior in rats; format: in vivo, rat
Summary of the method: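 Rats pretreated with test compound at the indicated doses, then given intraplantar AITC. Nocifensive behaviour scored as flinching plus hind paw–directed licking and biting. Data reported as mean ± SEM.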

HLFs = test: calcium imaging, AITC-induced calcium flux in primary cells; format: cell-based, human; details: HLFs treated with TRPA1 agonist AITC
Summary of the method: (§1)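 Cells were imaged 15–24 h after plating, with fluorescence sampled at 0.5 Hz. TRPA1 activity was evoked by perfusing saline containing 50 µM AITC.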

healthy volunteers [4] = test: Phase 1 SAD study, safety and tolerability; format: in vivo, human; details: single oral dose 25-600 mg
Summary of the method: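 Healthy volunteers received a single oral dose, fasted, randomised 6 active:2 placebo per cohort at 25, 75, 200 or 600 mg. Safety and tolerability was the primary outcome. Escalation targeted about two- to threefold exposure increases, decided after review of safety and PK data up to 72 h post-dose.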

guinea pigs [5] = test: OVA challenge model of asthma in guinea pigs; format: in vivo, guinea pig; details: single oral administration of 70 mg/kg
Summary of the method: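 Hartley guinea pigs were immunised i.p. on days 0 and 7 with 100 mg OVA plus 80 mg alum in PBS. On day 28 they were challenged with nebulised 0.1% OVA in PBS for 30 min. Vehicle or test compound was given by gavage 3 h before challenge. Animals were euthanised 24 h later, with aortic blood taken for PK.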

mouse TRPA1 = mouse TRPA1 (Mus musculus, UniProt Q8BLA8); test: CHO cell line FLIPR Ca2+ assay, CA-evoked; format: cell-based
Summary of the method: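 Mouse TRPA1-expressing CHO cells, fluorescent Ca2+ dye loaded, were exposed 10 min to a test compound concentration series and then challenged with cinnamaldehyde. Peak fluorescence responses were used to derive concentration-dependent inhibition.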

[6] = IV/PO PK, summary across preclinical species; format: in vivo
rats [7] = test: AITC-induced dermal blood flow; format: in vivo, rat; details: oral 3 or 10 mg/kg, 3 h before AITC skin challenge
Summary of the method: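 Rats dosed orally 3 h before imaging with 0, 3.0 or 10.0 mg/kg test compound in 85% MCT / 15% DMSO. Topical AITC skin challenge. Dermal blood flow recorded by laser speckle contrast imaging. Traces normalised to fold-change by subtracting and dividing by the mean baseline DBF before AITC. DBF rise-time and maximal level assessed.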

[8] = system: cross-species hepatocytes; test: hepatocyte metabolic stability, cross-species summary; format: in vitro ADME
Summary of the method: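 Test compound at 1 µM was incubated with pooled cryopreserved hepatocytes from female CD-1 mouse, male Sprague-Dawley rat, male beagle dog, male cynomolgus monkey and mixed-gender human.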

healthy volunteers [9] = test: Phase 1 SAD study, AITC skin challenge; format: in vivo, human
Summary of the method: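 Randomised, double-blind, single ascending oral dose study in fasted healthy volunteers: six active and two placebo per cohort, at 25, 75, 200 or 600 mg (tablets). AITC skin challenge was at 3 h (25 mg), 8 h (75 mg) or 6 h (200/600 mg) post-dose. DBF was recorded by LSCI from 2 min before to 21 min after AITC. Pain and itch were rated 0–10 at 2–20 min. DBF AUC0–10 min and maximal scores were compared with pooled placebo (Dunnett's); plasma concentrations were measured by validated bioanalysis.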

dog TRPA1 = dog TRPA1 (Canis lupus familiaris, UniProt A0A8I3Q1Q7); test: CHO cell line FLIPR Ca2+ assay, CA-evoked; format: cell-based
human TRPM8 = human TRPM8 (Homo sapiens, UniProt Q7Z2W7); test: Ca2+ responses evoked by 50 μM menthol; format: cell-based
guinea pigs [10] = test: AITC-induced dermal blood flow; format: in vivo, guinea pig; details: oral 5, 15 or 45 mg/kg, 3.5 h before AITC skin challenge
Summary of the method: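 Female Hartley guinea pigs, 5 wk old, were dosed orally with 0, 5, 15 or 45 mg/kg test compound in 85% MCT/15% DMSO, 3.5 h before topical AITC. Dermal blood flow was imaged by laser speckle contrast imaging. Traces were normalised to fold-change against the mean pre-AITC baseline.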

[11] = Phase 1 SAD study, plasma PK; format: in vivo, human; details: healthy volunteers, dose increased from 75 mg to 600 mg
Summary of the method: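 Healthy volunteers in single-ascending-dose cohorts, randomised 6 test compound : 2 placebo, dosed fasted at 25, 75, 200 or 600 mg. Blood sampled before dose and at multiple time points after dose. Plasma concentrations measured by validated analytical methods.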

HASMCs = test: calcium imaging, AITC-induced calcium flux in primary cells; format: cell-based, human; details: HASMCs treated with TRPA1 agonist AITC
Summary of the method: as §1

MDCK permeability = format: in vitro ADME, canine; details: dog
Summary of the method: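 MDCK cells were seeded at 2.5 × 10^5 cells/ml and grown 4 d at 37°C, 5% CO2. Medium was DMEM/Earle's balanced salt solution with 10% FBS, renewed on day 2 and the day before the assay.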

rats [12] = test: AITC-induced vascular leakage; format: in vivo, rat; details: rats, 1, 3 and 10 mg/kg, 3 h before topical AITC
Summary of the method: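 Rats dosed 3 h beforehand were given 2% Evans blue i.v. (saline, 2.5 ml/kg) under isoflurane. Then 25 µl 20% AITC went on one ear and mineral oil on the other. Ear thickness was measured. At 20 min after AITC, dye was extracted in formamide (24 h, 65°C) and read at 620 nm.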

[13] = target: cynomolgus (cyno) monkey TRPA1 (Macaca fascicularis, UniProt A0A2K5VSJ1); test: CHO cell line FLIPR Ca2+ assay, CA-evoked; format: cell-based
Chain of cynomolgus (cyno) monkey TRPA1 (A0A2K5VSJ1 26-1144): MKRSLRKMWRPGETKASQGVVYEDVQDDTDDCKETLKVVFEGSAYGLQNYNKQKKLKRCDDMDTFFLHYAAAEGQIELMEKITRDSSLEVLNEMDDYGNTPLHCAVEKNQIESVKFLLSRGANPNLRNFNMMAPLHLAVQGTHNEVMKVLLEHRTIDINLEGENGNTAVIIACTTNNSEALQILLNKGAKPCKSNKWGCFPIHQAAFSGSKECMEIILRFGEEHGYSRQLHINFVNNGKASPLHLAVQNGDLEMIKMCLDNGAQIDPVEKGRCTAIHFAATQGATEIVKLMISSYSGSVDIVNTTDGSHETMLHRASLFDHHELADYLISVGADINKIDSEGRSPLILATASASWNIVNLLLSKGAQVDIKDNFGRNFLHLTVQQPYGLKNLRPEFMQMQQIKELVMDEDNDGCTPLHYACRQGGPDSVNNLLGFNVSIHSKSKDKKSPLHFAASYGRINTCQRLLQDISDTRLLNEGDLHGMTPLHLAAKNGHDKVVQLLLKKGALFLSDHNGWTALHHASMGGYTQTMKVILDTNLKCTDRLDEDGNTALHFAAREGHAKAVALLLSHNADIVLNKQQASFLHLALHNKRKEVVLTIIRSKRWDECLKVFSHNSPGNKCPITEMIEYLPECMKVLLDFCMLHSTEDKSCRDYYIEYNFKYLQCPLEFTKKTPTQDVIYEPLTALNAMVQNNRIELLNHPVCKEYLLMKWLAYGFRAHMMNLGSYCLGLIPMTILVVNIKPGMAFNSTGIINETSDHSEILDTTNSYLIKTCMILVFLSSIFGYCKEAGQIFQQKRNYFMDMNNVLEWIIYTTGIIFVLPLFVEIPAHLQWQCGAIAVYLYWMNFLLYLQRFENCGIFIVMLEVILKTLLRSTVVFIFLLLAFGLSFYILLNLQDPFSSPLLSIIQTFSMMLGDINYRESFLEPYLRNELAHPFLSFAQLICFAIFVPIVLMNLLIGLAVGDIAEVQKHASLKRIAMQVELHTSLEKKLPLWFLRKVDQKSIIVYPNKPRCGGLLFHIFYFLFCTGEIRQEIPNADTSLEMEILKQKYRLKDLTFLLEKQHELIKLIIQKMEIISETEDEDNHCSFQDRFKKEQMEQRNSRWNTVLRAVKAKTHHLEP

Chain of human TRPV1 (Q8NER1 whole entry): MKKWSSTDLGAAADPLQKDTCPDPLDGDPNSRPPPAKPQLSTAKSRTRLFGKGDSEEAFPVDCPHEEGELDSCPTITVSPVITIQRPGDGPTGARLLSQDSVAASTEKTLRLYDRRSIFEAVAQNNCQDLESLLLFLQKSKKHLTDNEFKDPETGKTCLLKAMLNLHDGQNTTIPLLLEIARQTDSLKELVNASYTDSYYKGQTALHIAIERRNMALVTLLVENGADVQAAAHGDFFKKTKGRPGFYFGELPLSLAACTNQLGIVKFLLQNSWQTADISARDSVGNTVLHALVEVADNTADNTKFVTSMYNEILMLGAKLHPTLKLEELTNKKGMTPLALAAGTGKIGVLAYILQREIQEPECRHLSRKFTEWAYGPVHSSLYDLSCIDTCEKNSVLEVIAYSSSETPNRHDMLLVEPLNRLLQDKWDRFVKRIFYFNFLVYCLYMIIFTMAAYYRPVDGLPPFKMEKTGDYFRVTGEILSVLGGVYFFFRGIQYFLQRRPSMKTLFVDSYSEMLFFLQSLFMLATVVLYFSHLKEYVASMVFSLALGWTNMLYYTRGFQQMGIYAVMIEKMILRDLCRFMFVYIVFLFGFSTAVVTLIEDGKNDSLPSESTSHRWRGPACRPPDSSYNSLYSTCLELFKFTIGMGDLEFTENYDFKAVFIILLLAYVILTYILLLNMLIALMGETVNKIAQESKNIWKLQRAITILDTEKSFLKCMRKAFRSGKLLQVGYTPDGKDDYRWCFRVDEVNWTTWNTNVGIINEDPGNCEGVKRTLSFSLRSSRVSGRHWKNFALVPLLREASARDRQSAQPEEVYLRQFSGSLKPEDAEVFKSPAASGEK
Chain of guinea pig TRPA1 (H0VJD1 1-991): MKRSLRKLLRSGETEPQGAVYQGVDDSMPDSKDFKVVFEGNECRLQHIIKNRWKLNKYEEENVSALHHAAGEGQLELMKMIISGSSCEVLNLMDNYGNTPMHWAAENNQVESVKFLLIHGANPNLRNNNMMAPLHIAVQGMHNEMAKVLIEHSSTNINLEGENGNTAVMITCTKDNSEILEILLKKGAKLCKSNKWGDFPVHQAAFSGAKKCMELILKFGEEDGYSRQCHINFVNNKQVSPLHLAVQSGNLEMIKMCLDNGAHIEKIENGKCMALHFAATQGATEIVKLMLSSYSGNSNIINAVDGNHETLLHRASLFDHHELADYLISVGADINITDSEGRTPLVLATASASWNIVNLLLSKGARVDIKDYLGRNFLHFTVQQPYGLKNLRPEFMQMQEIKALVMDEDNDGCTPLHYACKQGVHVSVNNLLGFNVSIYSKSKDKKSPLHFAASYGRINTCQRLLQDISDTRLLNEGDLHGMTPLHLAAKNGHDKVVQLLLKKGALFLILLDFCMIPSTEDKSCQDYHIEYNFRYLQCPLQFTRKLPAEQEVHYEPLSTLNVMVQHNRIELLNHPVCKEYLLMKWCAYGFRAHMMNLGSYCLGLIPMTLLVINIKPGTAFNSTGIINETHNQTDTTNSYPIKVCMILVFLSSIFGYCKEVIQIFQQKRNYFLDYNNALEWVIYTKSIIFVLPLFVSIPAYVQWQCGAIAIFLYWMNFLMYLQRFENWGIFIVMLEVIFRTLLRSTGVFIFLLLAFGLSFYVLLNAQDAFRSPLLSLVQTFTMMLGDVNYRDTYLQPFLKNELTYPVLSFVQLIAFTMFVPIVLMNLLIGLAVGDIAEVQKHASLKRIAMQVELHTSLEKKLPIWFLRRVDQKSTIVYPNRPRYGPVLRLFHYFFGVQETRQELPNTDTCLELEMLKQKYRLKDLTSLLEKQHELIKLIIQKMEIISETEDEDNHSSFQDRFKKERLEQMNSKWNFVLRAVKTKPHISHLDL
Chain of mouse TRPA1 (Q8BLA8 whole entry): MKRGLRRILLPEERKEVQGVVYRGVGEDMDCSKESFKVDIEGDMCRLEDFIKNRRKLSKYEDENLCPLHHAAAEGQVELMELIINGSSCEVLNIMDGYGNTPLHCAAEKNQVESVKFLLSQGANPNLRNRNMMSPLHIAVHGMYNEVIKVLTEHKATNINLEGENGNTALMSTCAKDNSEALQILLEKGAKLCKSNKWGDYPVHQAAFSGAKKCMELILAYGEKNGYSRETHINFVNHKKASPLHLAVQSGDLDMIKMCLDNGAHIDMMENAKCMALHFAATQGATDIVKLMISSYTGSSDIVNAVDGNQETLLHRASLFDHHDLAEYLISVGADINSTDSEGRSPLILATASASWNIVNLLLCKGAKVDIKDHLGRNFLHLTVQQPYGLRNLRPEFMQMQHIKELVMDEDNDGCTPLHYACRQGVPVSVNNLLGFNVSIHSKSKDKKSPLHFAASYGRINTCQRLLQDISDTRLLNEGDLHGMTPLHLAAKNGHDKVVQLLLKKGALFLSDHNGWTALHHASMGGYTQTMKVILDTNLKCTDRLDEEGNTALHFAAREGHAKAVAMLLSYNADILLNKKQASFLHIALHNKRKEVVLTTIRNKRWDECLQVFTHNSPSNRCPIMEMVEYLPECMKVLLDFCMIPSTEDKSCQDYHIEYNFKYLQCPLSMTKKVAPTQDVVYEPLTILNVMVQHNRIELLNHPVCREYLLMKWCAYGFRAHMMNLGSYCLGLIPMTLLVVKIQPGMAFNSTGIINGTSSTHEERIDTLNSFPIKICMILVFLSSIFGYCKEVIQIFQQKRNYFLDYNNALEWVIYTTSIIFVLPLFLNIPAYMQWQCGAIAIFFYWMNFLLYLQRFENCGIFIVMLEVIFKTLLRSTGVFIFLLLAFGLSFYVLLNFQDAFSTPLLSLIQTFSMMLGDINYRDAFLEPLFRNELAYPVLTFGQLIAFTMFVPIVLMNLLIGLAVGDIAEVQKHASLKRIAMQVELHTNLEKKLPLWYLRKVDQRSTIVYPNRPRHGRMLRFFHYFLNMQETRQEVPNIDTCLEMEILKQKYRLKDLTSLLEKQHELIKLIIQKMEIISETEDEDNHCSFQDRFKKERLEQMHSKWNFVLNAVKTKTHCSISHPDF

SMILES: CCC(=N\O)/C(C)=C/c1ccc(F)cc1 [A-967079, reference compound]
- times less potent than GDC-0334 ([1]; HASMC contraction assay (Fig. 2 C)): ~500 times

- IC50 ([1]; Homo sapiens, HASMC, read-out: HASMC contraction IC50): 1.8 nM
- IC50 (human TRPV1): > 10000 nM
- IC50 (human TRPC6): > 10000 nM
- IC50 (guinea pig TRPA1): 11.1 nM
- IC50 (mouse TRPA1): 2.7 nM
- clearances [6]: low to moderate
- metabolite stability in cross-species hepatocytes [8]: moderate to high
- IC50 (dog TRPA1): 102 nM
- IC50 (human TRPM8): > 10000 nM
- Papp A→B at 180 min, 10 µM (MDCK permeability): 18.9 ×10⁻⁶ cm/s
- IC50 [13]: 3.6 nM
SMILES: C[C@H]1[C@H](F)C[C@@H](C(=O)NCc2cc(-c3cnc(C(F)(F)F)nc3)ncc2C(F)(F)F)N1S(=O)(=O)c1ccc(F)cc1 [GDC-0334, (2S,4R,5S)-4-fluoro-1-(4-fluorophenylsulfonyl)-5-methyl-N-((5-(trifluoromethyl)-2-(2-(trifluoromethyl)pyrimidin-5-yl)pyridin-4-yl)methyl)pyrrolidine-2-carboxamide]
- substance P (SP) in BALF after OVA challenge (rats [2]): significantly blunted an increase
- AITC-induced nocifensive behavior (rats [3]; 3-mg/kg dose): suppression comparable to that of Trpa1^−/− rats
- AITC-induced nocifensive behavior (rats [3]; pretreatment, indicated doses): reduced AITC-induced nocifensive behavior in a dose-dependent manner
- effect on AITC-induced calcium flux (HLFs): inhibited calcium flux
- TEAEs thought to be related to treatment (healthy volunteers [4]): one case of mild headache
- serious TEAEs (healthy volunteers [4]): no serious treatment-emergent AEs
- tolerability (healthy volunteers [4]): well tolerated with only mild or moderate adverse events
- BALF infiltrates to the airways (guinea pigs [5]): significantly reduced BALF infiltrates
- AITC-induced DBF (rats [7]): Dose-dependent decreases in the DBF rise-times and maximal levels
- AITC-induced pain and itch (healthy volunteers [9]; healthy volunteers dosed with 600 mg): near-complete inhibition
- AITC-induced pain and itch (healthy volunteers [9]; healthy volunteers, 25-600 mg vs placebo, verbal rating 0–10): dose dependently reduced
- DBF response to the AITC skin challenge (healthy volunteers [9]; healthy volunteers, AITC challenge 3–8 h after oral dosing): strong PD effect
- free plasma concentration with near-complete inhibition of AITC-induced DBF (healthy volunteers [9]; healthy volunteers, free plasma): > 4.92 nM
- plasma concentration with near-complete inhibition of AITC-induced DBF (healthy volunteers [9]; healthy volunteers, total plasma): > 250 ng/mL
- AITC-induced DBF (guinea pigs [10]): dose-dependent reduction
- exposures (Cmax, AUC0–24h, AUC0–72h) vs dose [11]: Approximately dose-proportional increases
- effect on AITC-induced calcium flux (HASMCs): inhibited calcium flux
- Evans blue perfusion (AITC-induced vascular leakage) (rats [12]): Dose-dependent reductions
